For assay [1], the target named is T1, Protein cereblon/NAD-dependent protein deacetylase sirtuin-1 (Homo sapiens) (UniProt Q96EB6+Q96SW2). Nature of the assay: Protac activity at CRBN/SIRT1 in human HEK293T cells assessed as abundance ratio at 5 uM incubated for 16 hrs by TMT global proteomics assay relative to DMSO. Particulars: HEK-293T. The class given is cell-based. The method in brief: (§1)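 HEK 293T cells given 5 μM compound for 16 h. Global proteomics used Tandem Mass Tag labelling, and each sirtuin's abundance is given as a ratio of treated to DMSO-treated cells.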
T1 sequence (Q96SW2 whole entry, looked up, one chain of several): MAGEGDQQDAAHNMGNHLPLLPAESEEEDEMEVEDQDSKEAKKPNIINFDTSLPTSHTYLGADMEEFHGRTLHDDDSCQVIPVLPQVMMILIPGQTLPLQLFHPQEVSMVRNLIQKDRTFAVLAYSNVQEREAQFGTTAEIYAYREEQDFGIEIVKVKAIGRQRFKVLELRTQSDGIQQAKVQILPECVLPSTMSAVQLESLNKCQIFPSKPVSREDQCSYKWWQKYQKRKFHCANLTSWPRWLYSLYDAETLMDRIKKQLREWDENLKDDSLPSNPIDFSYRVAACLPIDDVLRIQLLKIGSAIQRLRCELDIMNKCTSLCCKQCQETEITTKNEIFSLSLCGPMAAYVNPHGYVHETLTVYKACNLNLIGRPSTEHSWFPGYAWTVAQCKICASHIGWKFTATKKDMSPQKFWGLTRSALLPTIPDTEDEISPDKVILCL

The target of assay [2] is T2, Protein cereblon/NAD-dependent protein deacetylase sirtuin-2 (Homo sapiens) (UniProt Q8IXJ6+Q96SW2). Nature of the assay: Protac activity at CRBN/SIRT2 in human MDA-MB-468 cells assessed as SIRT2 degradation after 48 hrs by immunoblot analysis. Type of assay: cell-based. The essentials: (§2)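 In MDA-MB-231 and MDA-MB-468 cells, SIRT2 was assessed by immunoblot after compound treatment.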
T2 sequence (Q8IXJ6 whole entry, looked up): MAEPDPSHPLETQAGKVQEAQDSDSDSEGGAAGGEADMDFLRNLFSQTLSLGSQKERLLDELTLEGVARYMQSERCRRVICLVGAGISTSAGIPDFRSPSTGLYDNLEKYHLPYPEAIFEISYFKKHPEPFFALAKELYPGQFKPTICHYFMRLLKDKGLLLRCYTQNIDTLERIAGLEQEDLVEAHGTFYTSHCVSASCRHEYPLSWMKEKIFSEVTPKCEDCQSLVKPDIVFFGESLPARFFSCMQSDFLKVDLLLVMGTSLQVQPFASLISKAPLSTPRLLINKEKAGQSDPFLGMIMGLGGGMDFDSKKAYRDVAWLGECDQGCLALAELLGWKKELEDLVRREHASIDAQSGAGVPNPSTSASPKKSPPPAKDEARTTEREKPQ
T2 sequence (Q96SW2 whole entry, looked up): as the sequence (Q96SW2 whole entry, looked up, one chain of several) above
In general terms: A western blot detects proteins with antibodies after separation by electrophoresis.

Assay [3] deals with T3, NAD-dependent protein deacetylase sirtuin-1 (Homo sapiens, UniProt Q96EB6).
T3 sequence (Q96EB6 whole entry): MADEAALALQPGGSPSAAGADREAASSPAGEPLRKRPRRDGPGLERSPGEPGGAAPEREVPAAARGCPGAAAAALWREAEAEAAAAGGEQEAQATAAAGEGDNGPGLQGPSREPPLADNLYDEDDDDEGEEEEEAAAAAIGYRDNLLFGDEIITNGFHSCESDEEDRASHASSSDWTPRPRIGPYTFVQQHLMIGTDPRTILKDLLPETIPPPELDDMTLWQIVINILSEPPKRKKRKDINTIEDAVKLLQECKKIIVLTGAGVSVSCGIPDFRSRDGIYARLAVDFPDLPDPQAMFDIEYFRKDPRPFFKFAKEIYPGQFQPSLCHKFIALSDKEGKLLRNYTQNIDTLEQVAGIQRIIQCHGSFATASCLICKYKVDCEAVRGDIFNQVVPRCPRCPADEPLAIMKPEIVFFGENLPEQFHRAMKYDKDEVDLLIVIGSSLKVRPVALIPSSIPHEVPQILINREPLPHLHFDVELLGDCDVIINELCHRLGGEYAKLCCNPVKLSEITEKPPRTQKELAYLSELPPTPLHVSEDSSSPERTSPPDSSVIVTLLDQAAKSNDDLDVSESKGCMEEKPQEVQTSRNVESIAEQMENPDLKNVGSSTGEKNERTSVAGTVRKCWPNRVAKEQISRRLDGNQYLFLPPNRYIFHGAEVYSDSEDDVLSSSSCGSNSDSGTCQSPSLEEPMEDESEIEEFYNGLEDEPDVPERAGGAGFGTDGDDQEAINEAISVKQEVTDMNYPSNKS
Nature of the assay: Inhibition of human SIRT1 deacetylation activity using H3K9Ac as substrate preincubated for 15 mins in presence of NAD+ followed by substrate addition by HPLC analysis. The method in brief: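 In vitro sirtuin reaction mixture with compound at a range of concentrations. Compound was preincubated with NAD+ and the enzyme before the substrate peptide was added. IC50 taken from the concentration series.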

Assay [4] deals with T4, Protein cereblon/NAD-dependent protein deacetylase sirtuin-3, mitochondrial (Homo sapiens) (UniProt Q9NTG7+Q96SW2). Nature of the assay: Protac activity at CRBN/SIRT3 in human BT549 cells assessed as SIRT3 degradation at 5 to 10 uM after 48 hrs by immunoblot analysis. Particulars: BT-549, dose microM 5-10, time 48.0 hrs. The class given is cell-based. The method in brief: (§3)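 MCF7 or BT-549 cells exposed to inhibitor at the indicated concentrations for 48 h; SIRT1, SIRT2 and SIRT3 levels read by immunoblot.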
T4 sequence (Q96SW2 whole entry, looked up): as the sequence (Q96SW2 whole entry, looked up, one chain of several) above
T4 sequence (Q9NTG7 whole entry, looked up): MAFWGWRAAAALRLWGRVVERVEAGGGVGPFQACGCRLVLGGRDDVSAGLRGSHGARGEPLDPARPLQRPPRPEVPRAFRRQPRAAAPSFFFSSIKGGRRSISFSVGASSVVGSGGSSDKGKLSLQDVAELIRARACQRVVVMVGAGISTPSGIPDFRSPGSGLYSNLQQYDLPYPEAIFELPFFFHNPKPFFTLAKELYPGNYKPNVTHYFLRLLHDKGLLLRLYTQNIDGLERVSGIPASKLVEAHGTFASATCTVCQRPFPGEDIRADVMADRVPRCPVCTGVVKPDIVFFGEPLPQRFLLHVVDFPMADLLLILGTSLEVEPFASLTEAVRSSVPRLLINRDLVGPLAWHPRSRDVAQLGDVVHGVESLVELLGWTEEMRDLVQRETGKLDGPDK

Assay [5] deals with T2, Protein cereblon/NAD-dependent protein deacetylase sirtuin-2 (Homo sapiens). Nature of the assay: Protac activity at CRBN/SIRT2 in human MCF7 cells assessed as SIRT2 degradation at 5 uM preincubated with proteasome inhibitior MG132 for 2 hrs followed by compound addition measured after 16 hrs by immunoblot analysis. The class given is cell-based. The method in brief:
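Proteasome dependence: MCF7 cells pretreated 2 h with 5 μM MG132, then cotreated with 5 μM compound plus 5 μM MG132 for 16 h more; SIRT2 detected by immunoblot.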

A further assay concerns MDA-MB-231. Nature of the assay: Cytotoxicity against human MDA-MB-231 cells assessed as reduction in cell viability at 1 uM after 72 hrs. Type of assay: functional, cell-based.
In assay [6] the target is T4, Protein cereblon/NAD-dependent protein deacetylase sirtuin-3, mitochondrial (Homo sapiens). Nature of the assay: Protac activity at CRBN/SIRT3 in human HEK293T cells assessed as abundance ratio at 5 uM incubated for 16 hrs by TMT global proteomics assay relative to DMSO. The class given is cell-based. As to conditions: HEK-293T. The method in brief:
as §1

For assay [7], the target named is T2, Protein cereblon/NAD-dependent protein deacetylase sirtuin-2 (Homo sapiens). Nature of the assay: Protac activity at CRBN/SIRT2 in human MCF7 cells assessed as inhibition of SIRT2 deacetylation by measuring increase in acetylated-alpha tubulin level at 5 uM measured after 12 hrs by DAPI staining based immunofluorescence microscopic analysis. Type of assay: cell-based. The method in brief: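 MCF7 cells treated for 12 h with 5 or 10 μM, DMSO as control. Acetyl-α-tubulin (K40) was imaged by immunofluorescence, and fluorescence intensity was quantified and normalized to vehicle.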

For assay [8], the target named is T1, Protein cereblon/NAD-dependent protein deacetylase sirtuin-1 (Homo sapiens). Nature of the assay: Protac activity at CRBN/SIRT1 in human MCF7 cells assessed as SIRT1 degradation at 5 to 10 uM after 48 hrs by immunoblot analysis. Particulars: dose microM 5-10, time 48.0 hrs. Type of assay: cell-based. The method in brief:
as §3

In assay [9] the target is T2, Protein cereblon/NAD-dependent protein deacetylase sirtuin-2 (Homo sapiens). Nature of the assay: Protac activity at CRBN/SIRT2 in human MDA-MB-231 cells assessed as SIRT2 degradation after 48 hrs by immunoblot analysis. The class given is cell-based. The essentials: as §2
Assay [10] addresses T1, Protein cereblon/NAD-dependent protein deacetylase sirtuin-1 (Homo sapiens). Nature of the assay: Protac activity at CRBN/SIRT1 in human HEK293T cells stably expressing flag-tagged K-Ras4a-G12V assessed as inhibition of SIRT2 defatty-acylation at 1 uM incubated for 48 hrs by immunoblot analysis. The class given is cell-based. Particulars: HEK-293T. The method in brief: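 HEK 293T cells stably overexpressing Flag-tagged K-Ras4a-G12V (confirmed by pan-Ras blot) were exposed to 1 μM compound for 48 h. SIRT1, SIRT2 and SIRT3 levels were then read by immunoblot.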

For another assay, the system named is MCF7. Nature of the assay: Cytotoxicity against human MCF7 cells assessed as reduction in cell viability at 1 uM after 72 hrs. The class given is functional, cell-based.
The target of assay [11] is T2, Protein cereblon/NAD-dependent protein deacetylase sirtuin-2 (Homo sapiens). Nature of the assay: Protac activity at CRBN/SIRT2 in human MCF7 cells assessed as SIRT2 degradation at 25 uM by immunoblot analysis. Type of assay: cell-based. The method in brief: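 MCF7 cells treated at a fixed concentration (10 or 25 μM) and harvested at several incubation times; SIRT2 level read by immunoblot.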

The target in assay [12] is Protein cereblon/NAD-dependent protein deacylase sirtuin-5, mitochondrial (Homo sapiens) (UniProt Q9NXA8+Q96SW2). Nature of the assay: Protac activity at CRBN/SIRT5 in human HEK293T cells assessed as abundance ratio at 5 uM incubated for 16 hrs by TMT global proteomics assay relative to DMSO. Type of assay: cell-based. Particulars: HEK-293T. The essentials:
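HEK 293T cells were treated for 16 h. Global proteome was quantified by Tandem Mass Tag labelling. The abundance ratio of each sirtuin was taken against DMSO-treated cells.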

Each structure is given as a SMILES string. Active and inactive are the calls of the source. The calls are words filed in the database; no cut-off is given here.

Chain of Protein cereblon/NAD-dependent protein deacylase sirtuin-5, mitochondrial (Homo sapiens) (Q96SW2 whole entry, looked up): as the sequence (Q96SW2 whole entry, looked up, one chain of several) above
Chain of Protein cereblon/NAD-dependent protein deacylase sirtuin-5, mitochondrial (Homo sapiens) (Q9NXA8 whole entry, looked up): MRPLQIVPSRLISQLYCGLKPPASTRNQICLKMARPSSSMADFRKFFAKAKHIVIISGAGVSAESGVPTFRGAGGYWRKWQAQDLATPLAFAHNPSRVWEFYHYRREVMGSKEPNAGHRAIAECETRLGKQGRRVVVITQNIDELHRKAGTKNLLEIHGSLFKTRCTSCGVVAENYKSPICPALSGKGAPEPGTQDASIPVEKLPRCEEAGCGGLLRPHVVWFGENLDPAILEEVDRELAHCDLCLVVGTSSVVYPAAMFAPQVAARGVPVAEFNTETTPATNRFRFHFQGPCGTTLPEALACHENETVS

On to `CCCCCCCCCCCCCC(=S)NCCCC[C@H](NC(=O)CCOCCOCCOCCOCCNc1cccc2c1C(=O)N(C1CCC(=O)NC1=O)C2=O)C(=O)Nc1ccccc1` (some centres undefined), for which the outcome (in [1]; in assay [4]; in assay [5]; with MDA-MB-231; in [6]; in assay [8]) was inactive. For the same compound, the outcome (in assay [10]; in the assay on MCF7; in assay [11]; in assay [12]) was inactive. For the same compound, the outcome in assay [2], in assay [7] and in [9] was Active. In assay [3], the IC50 – broadly, the concentration that inhibits the measured activity by half – came out at 41 µM.

The values above are taken from ChEMBL document CHEMBL4725483, “Simultaneous Inhibition of SIRT2 Deacetylase and Defatty-Acylase Activities via a PROTAC Strategy” (ACS Med Chem Lett, 2020).
